From ChEMBL document CHEMBL3259551, “Novel delta opioid receptor agonists with oxazatricyclodecane structure” (ACS Med Chem Lett, 2014)

Legend:
[1] = target: T1, Mu-type opioid receptor (Homo sapiens, UniProt P35372); assay: Agonist activity at human mu opioid receptor expressed in HEK293 cells by CellKey method relative to DAMDO; assay type: cell-based
[2] = target: T2, Delta-type opioid receptor (Homo sapiens, UniProt P41143); assay: Agonist activity at human delta opioid receptor expressed in HEK293 cells by CellKey method relative to SNC80; assay type: cell-based
T2 sequence (P41143 whole entry): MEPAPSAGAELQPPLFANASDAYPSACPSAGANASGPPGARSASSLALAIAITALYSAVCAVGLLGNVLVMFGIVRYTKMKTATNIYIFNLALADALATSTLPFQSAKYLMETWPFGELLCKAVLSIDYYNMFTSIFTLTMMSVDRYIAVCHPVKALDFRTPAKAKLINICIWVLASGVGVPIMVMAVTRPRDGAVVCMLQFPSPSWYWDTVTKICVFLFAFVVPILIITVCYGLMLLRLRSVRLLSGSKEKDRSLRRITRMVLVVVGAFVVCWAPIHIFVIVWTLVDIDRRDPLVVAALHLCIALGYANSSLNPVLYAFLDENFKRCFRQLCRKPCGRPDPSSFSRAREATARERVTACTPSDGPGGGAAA
Summary of the method: (§1)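 Label-free CellKey impedance biosensor readout of receptor activity in HEK293 cells expressing human MOR, DOR or KOR, run in duplicate. Emax is the % of the response to DAMGO for MOR, SNC80 for DOR and (−)-U-50,488H for KOR.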

[3] = species: Mus musculus; assay: Selectivity ratio of Ki for mouse mu opioid receptor to Ki for mouse delta opioid receptor
[4] = target: Delta-type opioid receptor (Mus musculus, UniProt P32300); assay: Displacement of [3H]DPDPE from delta opioid receptor in mouse whole brain […] membrane; assay type: tissue-based
Chain of Delta-type opioid receptor (Mus musculus, UniProt P32300) (P32300 whole entry): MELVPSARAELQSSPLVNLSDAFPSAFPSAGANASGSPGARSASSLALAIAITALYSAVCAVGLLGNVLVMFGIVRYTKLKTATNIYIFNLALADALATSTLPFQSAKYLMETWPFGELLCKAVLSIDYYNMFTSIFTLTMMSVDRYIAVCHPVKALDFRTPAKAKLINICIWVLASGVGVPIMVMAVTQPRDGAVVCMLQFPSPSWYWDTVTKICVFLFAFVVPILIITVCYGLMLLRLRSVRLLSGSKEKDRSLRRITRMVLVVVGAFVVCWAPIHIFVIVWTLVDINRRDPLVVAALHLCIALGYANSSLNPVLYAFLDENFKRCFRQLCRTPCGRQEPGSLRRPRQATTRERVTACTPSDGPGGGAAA
Summary of the method: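 Competitive binding run in duplicate. MOR used [3H]DAMGO and DOR used [3H]DPDPE, both on mouse whole-brain membranes without cerebellum.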

[5] = target: Mu-type opioid receptor (Mus musculus, UniProt P42866); assay: Displacement of [3H]DAMGO from mu opioid receptor in mouse whole brain […] membrane; assay type: tissue-based
Chain of Mu-type opioid receptor (Mus musculus, UniProt P42866) (P42866 whole entry): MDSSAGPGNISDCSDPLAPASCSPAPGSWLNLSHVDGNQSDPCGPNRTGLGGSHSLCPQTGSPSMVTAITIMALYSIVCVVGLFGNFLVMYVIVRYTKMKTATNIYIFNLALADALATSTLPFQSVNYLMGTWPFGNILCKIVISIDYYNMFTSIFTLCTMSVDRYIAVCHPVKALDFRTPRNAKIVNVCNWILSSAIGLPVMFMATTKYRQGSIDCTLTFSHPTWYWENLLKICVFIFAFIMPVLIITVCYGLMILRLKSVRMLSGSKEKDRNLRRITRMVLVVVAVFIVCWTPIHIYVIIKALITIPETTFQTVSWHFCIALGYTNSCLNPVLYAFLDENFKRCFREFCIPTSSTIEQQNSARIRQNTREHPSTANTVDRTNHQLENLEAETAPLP
Summary of the method: (§2)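 Competitive binding run in duplicate. MOR used [3H]DAMGO and DOR used [3H]DPDPE, both on mouse whole-brain membranes without cerebellum. KOR used [3H]U-69,593 on guinea pig cerebellum membranes.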

[6] = target: T2, Delta-type opioid receptor; assay: Agonist activity at human delta opioid receptor expressed in HEK293 cells by CellKey method; assay type: cell-based; summary of the method: as §1
[7] = target: T1, Mu-type opioid receptor; assay: Agonist activity at human mu opioid receptor expressed in HEK293 cells by CellKey method; assay type: cell-based
Summary of the method: (§3)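 Label-free CellKey impedance biosensor readout of receptor activity in HEK293 cells expressing human MOR, DOR or KOR, run in duplicate.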

[8] = Selectivity ratio of Ki for guinea pig kappa opioid receptor to Ki for mouse delta opioid receptor
[9] = target: Kappa-type opioid receptor (Cavia porcellus, UniProt P41144); assay: Displacement of [3H]U69593 from kappa opioid receptor in guinea pig cerebellum membrane; summary of the method: as §2
Chain of Kappa-type opioid receptor (Cavia porcellus, UniProt P41144) (P41144 whole entry): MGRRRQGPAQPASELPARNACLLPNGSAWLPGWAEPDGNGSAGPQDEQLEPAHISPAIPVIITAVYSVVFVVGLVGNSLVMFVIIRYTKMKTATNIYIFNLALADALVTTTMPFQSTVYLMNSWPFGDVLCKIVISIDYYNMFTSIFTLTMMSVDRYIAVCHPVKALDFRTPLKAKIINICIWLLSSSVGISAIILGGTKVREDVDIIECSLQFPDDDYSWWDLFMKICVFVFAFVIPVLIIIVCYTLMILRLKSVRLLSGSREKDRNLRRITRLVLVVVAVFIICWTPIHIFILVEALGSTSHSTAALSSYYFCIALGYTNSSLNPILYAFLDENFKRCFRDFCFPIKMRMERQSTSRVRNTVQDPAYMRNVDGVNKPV

[10] = target: T1, Mu-type opioid receptor; assay: Agonist activity at human mu opioid receptor expressed in CHO cells assessed as [35S]-GTP[gammaS] binding; assay type: cell-based
Summary of the method: (§4)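 Human MOR, DOR or KOR expressed in CHO cells; [35S]GTPγS binding run in duplicate. Emax is the % of the response to DAMDO for MOR, SNC80 for DOR and U-69,593 for KOR.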

[11] = target: T2, Delta-type opioid receptor; assay: Agonist activity at human delta opioid receptor expressed in CHO cells assessed as [35S]-GTP[gammaS] binding relative to SNC80; assay type: functional, cell-based; summary of the method: as §4
[12] = target: T1, Mu-type opioid receptor; assay: Agonist activity at human mu opioid receptor expressed in CHO cells assessed as [35S]-GTP[gammaS] binding relative to DAMDO; assay type: cell-based; summary of the method: as §4
[13] = target: T3, Kappa-type opioid receptor (Homo sapiens, UniProt P41145); assay: Agonist activity at human kappa opioid receptor expressed in CHO cells assessed as [35S]-GTP[gammaS] binding relative to U69593; assay type: functional, cell-based; summary of the method: as §4
T3 sequence (P41145 whole entry): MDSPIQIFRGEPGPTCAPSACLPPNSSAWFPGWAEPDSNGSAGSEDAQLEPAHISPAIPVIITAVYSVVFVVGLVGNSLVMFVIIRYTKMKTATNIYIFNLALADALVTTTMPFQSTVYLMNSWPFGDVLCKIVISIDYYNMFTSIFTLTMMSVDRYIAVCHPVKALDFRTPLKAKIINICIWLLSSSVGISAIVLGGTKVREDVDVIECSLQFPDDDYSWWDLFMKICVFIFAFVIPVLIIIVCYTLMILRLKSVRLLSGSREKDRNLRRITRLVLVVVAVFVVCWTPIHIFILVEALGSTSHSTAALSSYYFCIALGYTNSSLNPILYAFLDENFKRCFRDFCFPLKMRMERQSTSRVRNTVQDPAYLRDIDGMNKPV

[14] = target: T3, Kappa-type opioid receptor; assay: Agonist activity at human kappa opioid receptor expressed in CHO cells assessed as [35S]-GTP[gammaS] binding; assay type: functional, cell-based; summary of the method: as §4
[15] = target: T2, Delta-type opioid receptor; assay: Agonist activity at human delta opioid receptor expressed in CHO cells assessed as [35S]-GTP[gammaS] binding; assay type: functional, cell-based; summary of the method: as §4
[16] = target: T3, Kappa-type opioid receptor; assay: Agonist activity at human kappa opioid receptor expressed in HEK293 cells by CellKey method relative to (-)U50488H; assay type: cell-based; summary of the method: as §1
[17] = target: T3, Kappa-type opioid receptor; assay: Agonist activity at human kappa opioid receptor expressed in HEK293 cells by CellKey method; assay type: cell-based; summary of the method: as §3
[18] = tested on: Mus musculus; assay: Toxicity in mouse assessed as induction of convulsion at 1 to 10 mg/kg, sc; assay type: organism-based; set-up: dose 1-10 mg/kg, route subcutaneous; details: in vivo
Summary of the method: (§5)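 Mice dosed subcutaneously, then scored in the acetic acid writhing test and watched for convulsive behaviour. […] taken from the dose–response. Antagonist reversal tested with NTI, β-FNA or nor-BNI. Groups compared against saline-treated mice by one-way ANOVA with Bonferroni's test.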

[19] = tested on: Mus musculus; assay: Analgesic activity in sc dosed mouse assessed as inhibition of acetic acid-induced writhing treated after 15 mins of acetic acid-challenge; assay type: functional; summary of the method: as §5

T1 sequence (P35372 whole entry): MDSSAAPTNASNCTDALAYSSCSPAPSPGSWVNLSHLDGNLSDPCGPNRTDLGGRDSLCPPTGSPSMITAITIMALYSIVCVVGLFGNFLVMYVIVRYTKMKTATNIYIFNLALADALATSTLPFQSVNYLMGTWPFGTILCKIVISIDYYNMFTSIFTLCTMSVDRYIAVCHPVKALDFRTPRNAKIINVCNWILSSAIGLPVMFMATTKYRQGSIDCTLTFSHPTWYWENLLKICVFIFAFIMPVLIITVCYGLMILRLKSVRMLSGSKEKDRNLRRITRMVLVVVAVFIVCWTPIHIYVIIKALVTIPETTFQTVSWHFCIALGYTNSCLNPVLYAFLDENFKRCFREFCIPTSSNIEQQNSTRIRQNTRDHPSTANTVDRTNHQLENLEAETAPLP

SMILES | Emax [1] [%] | Emax [2] [%] | Ratio Ki [3] | Ki [4] [nM] | Ki [5] [nM] | EC50 [6] [nM] | EC50 [7] [nM] | Ratio Ki [8] | Ki [9] [nM] | EC50 [10] [nM] | Emax [11] [%] | Emax [12] [%] | Emax [13] [%] | EC50 [14] [nM] | EC50 [15] [nM] | Emax [16] [%] | EC50 [17] [nM] | Activity [18] | inhibition [19] | ED50 ([19]; 0.25 h) [mg/kg]
C=CCN1CC[C@@]23c4c5ccc(O)c4OCO[C@]46CC[C@@]2(O[C@H](C(=O)N4Cc2ccccc2)[C@H]63)[C@H]1C5 | 11.3 | 77.2 | 55.8 | 1.23 | 68.4 | 2 | 5.1 | 46.2 | 56.6 | 2.7 | 94.6 | 5.4 | 74 | 231 | 6.5 | – | – | – | – | –
O=C1[C@H]2O[C@@]34CC[C@@]5(OCOc6c(O)ccc7c6[C@@]3(CCN(CCc3ccccc3)[C@@H]4C7)[C@H]25)N1Cc1ccccc1 | 40.2 | 108 | 17.7 | 2.59 | 45.9 | 20.5 | 639 | 227 | 588 | 2.3 | 115 | 83 | – | – | 9.2 | 22.6 | 12500 | – | – | –
C=CCN1C[C@H](C)N([C@H](c2ccc(C(=O)N(CC)CC)cc2)c2cccc(OC)c2)C[C@H]1C [SNC-80] | 6.8 | – | – | – | 695 | – | – | – | > 1000 | – | – | – | – | – | – | 5.9 | – | – | – | –
CN1CC[C@@]23c4c5ccc(O)c4OCO[C@]46CC[C@@]2(O[C@H](C(=O)N4Cc2ccccc2)[C@H]63)[C@H]1C5 | 36.1 | 138 | 12 | 1.94 | 23.3 | 141 | 1350 | 103 | 200 | 113 | 112 | 110 | 83.6 | 478 | 11 | 79.2 | 307 | Non-toxic | Dose-dependent effect | 5.26
COc1ccc2c(c1O)[C@]13CCN(CC4CC4)[C@H](C2)[C@]12CC[C@]1(O)[C@H]3[C@H](O2)C(=O)N1Cc1ccccc1 | – | – | 0.27 | 175 | 47.7 | – | – | 1.4 | 248 | – | – | – | – | – | – | – | – | – | – | –
O=C1[C@H]2O[C@@]34CC[C@@]5(OCOc6c(O)ccc7c6[C@@]3(CCN(CC3CC3)[C@@H]4C7)[C@H]25)N1c1ccccc1 | 8.8 | 123 | 8.6 | 0.534 | 4.61 | 0.39 | 1.2 | 3.2 | 1.69 | 9 | 118 | 25.6 | 42.9 | 6.5 | 0.98 | 80.4 | 1.2 | – | – | –
CC(C)CN1CC[C@@]23c4c5ccc(O)c4OCO[C@]46CC[C@@]2(O[C@H](C(=O)N4Cc2ccccc2)[C@H]63)[C@H]1C5 | 12.2 | 130 | 26.6 | 7 | 186 | 140 | 400 | 17 | 119 | 223 | 96.4 | 8.4 | 65.6 | 760 | 15.6 | 57.9 | 333 | – | – | –
O=C1[C@H]2O[C@@]34CC[C@@]5(OCOc6c(O)ccc7c6[C@@]3(CCN(CC3CC3)[C@@H]4C7)[C@H]25)N1CCc1ccccc1 | 4.8 | 90.6 | 1.5 | 1.16 | 1.75 | 0.62 | 5.2 | 1.7 | 1.94 | 2.1 | 103 | 19.7 | 51.2 | 3.9 | 0.41 | 75.8 | 2.4 | – | – | –
O=C1[C@H]2O[C@@]34CC[C@@]5(OCOc6c(O)ccc7c6[C@@]3(CCN(CC3CC3)[C@@H]4C7)[C@H]25)N1Cc1ccccc1 | 9.6 | 88.7 | 10 | 0.313 | 3.14 | 1.54 | 1.8 | 16.4 | 5.14 | 2.8 | 92.8 | 13.7 | 69.1 | 80.5 | 1.1 | 50.5 | 39.8 | – | – | –
